Measurements taken from ChEMBL document CHEMBL1142057, “Inhibition of the G2 DNA damage checkpoint by oliveroline isolated from Duguetia odorata” (J Nat Prod, 2007).
Calls of active or inactive are those of the source. The rule behind the calls is not given here.

Key:
MCF7 [1] = assay: Inhibition of cell proliferation in MCF7 mp53 cells in absence of 6.5 Gy [60Co]-induced DNA damage; format: functional, cell-based; conditions: Homo sapiens
How it was run: (§1)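 MCF-7 mp53 cells seeded at 1000 cells/well and grown overnight. Compound applied over a concentration range for 24 h (DMSO ≤1% final), then irradiated with 0 or 6.5 Gy. Compound removed 24 h later and cells grown in fresh medium until untreated cells neared confluence (typically 4-6 days). Proliferation read by MTT, 2 h at 37 °C, SDS/DMF solubilisation, absorbance 570 nm. IC50 reported.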

MCF7 [2] = assay: Inhibition of cell proliferation in MCF7 mp53 cells in presence of 6.5 Gy [60Co]-induced DNA damage; format: functional, cell-based; conditions: Homo sapiens; how it was run: as §1
MCF7 [3] = assay: Inhibition of 6.5 Gy [60Co]-induced G2 DNA damage check point in MCF7 mp53 cells; format: functional, cell-based; conditions: Homo sapiens
How it was run: (§2)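 MCF-7 mp53 cells seeded at 2 × 10^5 cells/dish, cultured 24 h, then given 6.5 Gy (60Co, 1.2 Gy/min). Sixteen hours later (90% in G2), compound added with 100 ng/mL nocodazole for 8 h. Cells fixed in 70% EtOH, stained with mitosis-specific antibody GF-7 and propidium iodide. 20 000 events per sample read by flow cytometry as % cells escaping G2 arrest. DMSO carrier control.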

MCF7 [4] = assay: Inhibition of 6.5 Gy [60Co]-induced G2 DNA damage check point in MCF7 mp53 cells at >10 uM; format: functional, cell-based; conditions: Homo sapiens; how it was run: as §2
MCF7 [5] = assay: Inhibition of 6.5 Gy [60Co]-induced G2 DNA damage check point in MCF7 mp53 cells at 10 uM; format: functional, Homo sapiens; design: scale not given: the % may be the effect or the level left; how it was run: as §2
[6] = molecular target: T1, Serine/threonine-protein kinase Chk1 (Homo sapiens) (UniProt O14757); assay: Inhibition of Chk1
T1 sequence (whole entry): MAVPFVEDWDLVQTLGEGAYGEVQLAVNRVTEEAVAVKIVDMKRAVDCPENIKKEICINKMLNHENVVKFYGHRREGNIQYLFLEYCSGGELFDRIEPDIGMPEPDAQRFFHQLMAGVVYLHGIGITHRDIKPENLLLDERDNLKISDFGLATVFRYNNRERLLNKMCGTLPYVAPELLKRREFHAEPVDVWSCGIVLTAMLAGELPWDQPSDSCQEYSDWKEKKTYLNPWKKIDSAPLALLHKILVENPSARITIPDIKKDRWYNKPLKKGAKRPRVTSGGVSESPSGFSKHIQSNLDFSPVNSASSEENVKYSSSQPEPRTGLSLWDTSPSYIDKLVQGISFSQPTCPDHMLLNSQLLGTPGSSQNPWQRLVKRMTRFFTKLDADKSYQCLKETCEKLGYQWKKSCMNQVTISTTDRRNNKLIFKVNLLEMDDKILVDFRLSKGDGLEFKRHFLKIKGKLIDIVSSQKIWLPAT

MCF7 [7] = assay: Inhibition of 6.5 Gy [60Co]-induced G2 DNA damage check point in MCF7 mp53 cells at 50 uM; format: functional, Homo sapiens; design: scale not given: the % may be the effect or the level left; how it was run: as §2

Row | Activity [6] | SMILES | IC50 (MCF7 [1]) [µM] | IC50 (MCF7 [2]) [µM] | Activity (MCF7 [3]) | Activity (MCF7 [4]) | Activity (MCF7 [5]) [%] | Activity (MCF7 [7]) [%]
1 |  | COc1cc2c(cc1O)CC[n+]1cc3cc(OC)c(OC)cc3cc1-2 [DEHYDRODISCRETINE] | 25 | 7 | inactive | inactive |  | 
2 |  | O=C1NC(=O)c2c1c1c3ccccc3[nH]c1n1cncc21 [ISOGRANULATIMIDE] |  |  |  |  | 35 | 
3 | inactive | CN1CCc2cc3c(c4c2[C@H]1[C@@H](O)c1ccccc1-4)OCO3 [OLIVEROLINE] | 45 | 20 | Dose-dependent effect | Active |  | 35
4 |  | COc1cc2c(cc1OC)-c1cc3cc(OC)c(OC)cc3c[n+]1CC2 [PSEUDOPALMATINE] | 250 | 80 | inactive | inactive |  | 
